Data set [1] concerns the target MC5R. The conditions noted are these: read-out: binding affinity to MC5R; cited from earlier work.
For data set [2], the target named is melanocortin 1 receptor (MC1R). The conditions noted are these: read-out: binding affinity (Ki) to MC1R; cited from earlier work.
The target of data set [3] is MC3R. The conditions noted are these: read-out: binding affinity to MC3R; cited from earlier work.
Data set [4] addresses MC4R. The note with it: read-out: binding affinity to MC4R; cited from earlier work.
The target of data set [5] is MC3R (Homo sapiens) (UniProt P41968). The conditions noted are these: cited from earlier work.
Sequence of UniProt P41968 (P41968 whole entry): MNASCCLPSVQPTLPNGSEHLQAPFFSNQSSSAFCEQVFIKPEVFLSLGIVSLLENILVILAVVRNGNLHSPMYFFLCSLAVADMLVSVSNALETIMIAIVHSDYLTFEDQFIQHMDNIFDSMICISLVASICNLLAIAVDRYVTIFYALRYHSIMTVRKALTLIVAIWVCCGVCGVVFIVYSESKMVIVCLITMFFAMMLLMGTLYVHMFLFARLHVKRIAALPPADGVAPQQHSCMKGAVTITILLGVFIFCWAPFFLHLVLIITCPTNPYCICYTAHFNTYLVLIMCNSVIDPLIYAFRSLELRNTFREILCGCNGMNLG
Data set [6] has as its target MC1R (Homo sapiens) (UniProt Q01726). The conditions noted are these: cited from earlier work.
Sequence of UniProt Q01726 (Q01726 whole entry): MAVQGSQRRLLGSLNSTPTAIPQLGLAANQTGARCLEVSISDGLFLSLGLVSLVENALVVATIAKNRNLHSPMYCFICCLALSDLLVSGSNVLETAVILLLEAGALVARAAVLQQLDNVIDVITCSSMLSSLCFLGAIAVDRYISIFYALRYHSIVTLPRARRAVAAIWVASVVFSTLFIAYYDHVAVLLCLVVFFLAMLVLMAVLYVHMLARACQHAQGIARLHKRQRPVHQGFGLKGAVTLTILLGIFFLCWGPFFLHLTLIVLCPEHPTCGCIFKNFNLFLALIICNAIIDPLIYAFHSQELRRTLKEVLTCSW
Data set [7] has as its target MC5R (Homo sapiens) (UniProt P33032). The conditions noted are these: cited from earlier work.
Sequence of UniProt P33032 (P33032 whole entry): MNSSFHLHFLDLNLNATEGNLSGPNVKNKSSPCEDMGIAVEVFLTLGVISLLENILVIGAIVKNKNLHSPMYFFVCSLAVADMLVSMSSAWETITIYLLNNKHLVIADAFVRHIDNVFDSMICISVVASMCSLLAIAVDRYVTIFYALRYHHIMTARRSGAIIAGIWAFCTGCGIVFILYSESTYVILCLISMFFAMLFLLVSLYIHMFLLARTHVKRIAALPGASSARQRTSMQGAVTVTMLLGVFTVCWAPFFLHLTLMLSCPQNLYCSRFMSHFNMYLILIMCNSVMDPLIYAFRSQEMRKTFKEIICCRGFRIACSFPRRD
Data set [8] addresses MC4R (Homo sapiens) (UniProt P32245). The note with it: cited from earlier work.
Sequence of UniProt P32245 (P32245 whole entry): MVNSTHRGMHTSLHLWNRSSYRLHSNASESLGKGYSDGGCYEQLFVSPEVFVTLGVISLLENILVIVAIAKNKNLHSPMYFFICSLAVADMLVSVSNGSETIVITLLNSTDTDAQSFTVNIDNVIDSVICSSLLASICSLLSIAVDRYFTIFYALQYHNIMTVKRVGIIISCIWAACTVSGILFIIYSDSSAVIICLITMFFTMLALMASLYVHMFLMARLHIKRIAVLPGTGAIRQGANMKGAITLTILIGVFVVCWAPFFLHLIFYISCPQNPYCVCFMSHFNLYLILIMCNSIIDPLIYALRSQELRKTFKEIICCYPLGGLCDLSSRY
The test system of data set [9] is B16–F10 melanoma. As to the kind of experiment: Biodistribution in C57BL/6J mice bearing B16–F10 melanoma. In kind it is in vivo. In a few lines: (§1)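 Male C57BL/6J mice (8–12 weeks) were inoculated subcutaneously on the right dorsal flank with 1 × 10^6 B16–F10 cells and used at 6–8 mm tumor diameter. They received 1–2 MBq 68Ga-labeled test peptide by tail vein under anesthesia, with or without co-injected 0.5 mg BMS 470539. At 1 or 2 h p.i., blood and organs were weighed and gamma-counted. Uptake is %ID/g (mean ± SD); blocked vs unblocked compared by two-way ANOVA with Holm–Sidak.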

Test in data set [10]: as above
The format is in vivo. The note with it: C57BL/6J, mouse, total radioactivity; for tissue uptake at 1 h / tissue uptake at 2 h: intravenous; for tissue to tissue ratio at 1 h / tissue to tissue ratio at 2 h: iv. Put shortly:
as §1

Data set [11] relates to B16–F10 cells. Description: Internalization assay. In kind it is cell-based, Mus musculus. The note with it: 2 h, 37 °C. In a few lines:
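B16–F10 mouse melanoma cells were grown in DMEM with 10% FBS and penicillin/streptomycin, then seeded overnight on poly-D-lysine plates. They were incubated with 68Ga-labeled test peptide at 37 °C with mild agitation for 30, 60, 90 or 120 min, then washed with PBS. Cells were trypsinized for the internalized fraction, and both fractions were gamma-counted in triplicate or quadruplicate.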

Data set [12] in a line: In vivo stability, radio-HPLC of mouse urine. Further details: species or system mice. The note with it: 1 h p.i., intravenous. Put shortly: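 Mice under 2% isoflurane received approximately 4–6 MBq 68Ga-labeled test peptide intravenously and recovered freely. At 1 h p.i. they were euthanized by CO2, and urine was collected. Urine was analyzed for metabolites by reversed-phase C18 HPLC in 21% acetonitrile with 0.1% TFA to give percent intact peptide. Three or four independent experiments were run.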

On to “Ac-Nle^4-Cyclo[Asp^5-His^6-D-Phe^7-Arg^8-Trp^9-Lys^10]αMSH4-10-NH2 [MTII]”, for which the Ki is 46.1 nM in data set [1], 0.69 nM in data set [2] and 34.1 nM in data set [3].
“Alpha-melanocyte-stimulating hormone [αMSH]”: the Ki in data set [4] was 900 nM.
For αMSH (from UniProt P01189), the Ki is 31.5 nM in data set [5], 0.23 nM in data set [6], 7160 nM in [7] and 900 nM in data set [8].
As to `CCCC[C@H](NC(=O)CN1CCC(NC(=O)CN2CCN(CC(=O)O)CCN(CC(=O)O)CCN(CC(=O)O)CC2)CC1)C(=O)N[C@H]1CC(=O)NCCCC[C@@H](C(N)=O)N(C)C(=O)[C@H](Cc2c[nH]c3ccccc23)N(C)C(=O)[C@H](CCCNC(=N)N)N(C)C(=O)[C@@H](Cc2ccccc2)NC(=O)[C@H](Cc2cnc[nH]2)N(C)C1=O` [[^68Ga]Ga-CCZ01099, metal not drawn], the tumor/blood uptake ratio in data set [9] (1 h p.i. blocked (n = 5), co-injection of 0.5 mg BMS 470539) came out at 2.24 ± 0.40; in data set [9] (1 h p.i. unblocked (n = 5)), 9.94; in data set [9] (2 h p.i. unblocked (n = 4)), 27.7. The results for the tumor/bone uptake ratio in data set [9] (1 h p.i. unblocked (n = 5)) and in data set [9] (2 h p.i. unblocked (n = 4)) were 23.3 and 52.7, respectively. Also, the tumor/muscle uptake ratio turned out to be 40.6 in data set [9] (1 h p.i. unblocked (n = 5)) and 125 in data set [9] (2 h p.i. unblocked (n = 4)). In addition, in data set [9] (1 h p.i., blocking with BMS 470539, p < 0.001), the “reduction of tumor uptake by blocking” value amounted to 91%. The tissue uptake at 1 h was determined as 6.33 ± 1.48 %ID/g in data set [10] (B16F10 tumor); 0.79 ± 0.72 %ID/g in data set [10] (adrenal glands); 0.65 ± 0.12 %ID/g in [10] (blood); 0.33 ± 0.18 %ID/g in data set [10] (bone); 0.24 ± 0.06 %ID/g in data set [10] (heart); 0.17 ± 0.05 %ID/g in data set [10] (intestine, 0.5 mg). Besides, the tissue uptake at 1 h is 0.34 ± 0.07 %ID/g in data set [10] (intestine); 5.59 ± 0.88 %ID/g in data set [10] (kidneys); 0.53 ± 0.07 %ID/g in [10] (liver); 0.69 ± 0.11 %ID/g in [10] (lungs); 0.16 ± 0.05 %ID/g in [10] (muscle); 0.22 ± 0.11 %ID/g in data set [10] (stomach). Moreover, the tissue uptake at 1 h was found to be 0.3 ± 0.08 %ID/g in [10] (thyroid) and 0.2 ± 0.06 %ID/g in data set [10] (male, testes). Also, the tissue to tissue ratio at 1 h in data set [10] (tumor and blood) came to 9.94 ± 2.93; in data set [10] (tumor and bone), 23.3 ± 12.1; in data set [10] (tumor and kidneys), 1.13 ± 0.22; in data set [10] (tumor and liver), 11.9 ± 2.26; in data set [10] (tumor and muscle), 40.6 ± 11.9. The tissue to tissue ratio at 2 h in data set [10] (tumor and bone) came to 52.7 ± 13.4; in data set [10] (tumor and liver), 11.8 ± 2.72. Besides, the tissue uptake at 2 h in [10] (male, seminal glands) was 0.04 ± 0.01 %ID/g; in [10] (male, testes), 0.07 ± 0.01 %ID/g. Also, in [11], the radioactivity internalized is 48%. Moreover, the “percentage of intact peptide” value in data set [12] is listed as ≥ 98%.

The values above are taken from publication PMC7240809 (ACS Omega, 2020).
